Source: ChEMBL document CHEMBL1140328, “Synthesis and mechanism of action studies of a series of norindenoisoquinoline topoisomerase I poisons reveal an inhibitor with a flipped orientation in the ternary DNA-enzyme-inhibitor complex as determined by X-ray crystallographic analysis” (2005)

Experiments:
[1] = Concentration required to inhibit the growth of human Ovarian OVCAR cells; type: functional
Procedure, shortened: (§1)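 NCI screen of about 55 human cancer cell lines; GI50 per cell line over a test range of 10⁻⁸ to 10⁻⁴ M. Mean graph midpoint is the average GI50 across all lines tested, with values outside the range set to 10⁻⁸ or 10⁻⁴ M.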

[2] = Concentration required to inhibit the growth of human Prostate DU-145 cells; type: functional; procedure, shortened: as §1
[3] = Concentration required to inhibit the growth of human Melanoma UACC-62 cells; type: functional; procedure, shortened: as §1
[4] = Concentration required to inhibit the growth of human Breast MDA-MB-435 cells; type: functional; procedure, shortened: as §1
[5] = Concentration required to inhibit the growth of human Colon […] cells; type: functional; procedure, shortened: as §1
[6] = target: T1, DNA topoisomerase 1 (Homo sapiens) (UniProt P11387); test: Topoisomerase-I mediated DNA Cleavage activity at 30 degree C for 30 min relative to NSC 314622; Range = 25-75%
T1 sequence (whole entry): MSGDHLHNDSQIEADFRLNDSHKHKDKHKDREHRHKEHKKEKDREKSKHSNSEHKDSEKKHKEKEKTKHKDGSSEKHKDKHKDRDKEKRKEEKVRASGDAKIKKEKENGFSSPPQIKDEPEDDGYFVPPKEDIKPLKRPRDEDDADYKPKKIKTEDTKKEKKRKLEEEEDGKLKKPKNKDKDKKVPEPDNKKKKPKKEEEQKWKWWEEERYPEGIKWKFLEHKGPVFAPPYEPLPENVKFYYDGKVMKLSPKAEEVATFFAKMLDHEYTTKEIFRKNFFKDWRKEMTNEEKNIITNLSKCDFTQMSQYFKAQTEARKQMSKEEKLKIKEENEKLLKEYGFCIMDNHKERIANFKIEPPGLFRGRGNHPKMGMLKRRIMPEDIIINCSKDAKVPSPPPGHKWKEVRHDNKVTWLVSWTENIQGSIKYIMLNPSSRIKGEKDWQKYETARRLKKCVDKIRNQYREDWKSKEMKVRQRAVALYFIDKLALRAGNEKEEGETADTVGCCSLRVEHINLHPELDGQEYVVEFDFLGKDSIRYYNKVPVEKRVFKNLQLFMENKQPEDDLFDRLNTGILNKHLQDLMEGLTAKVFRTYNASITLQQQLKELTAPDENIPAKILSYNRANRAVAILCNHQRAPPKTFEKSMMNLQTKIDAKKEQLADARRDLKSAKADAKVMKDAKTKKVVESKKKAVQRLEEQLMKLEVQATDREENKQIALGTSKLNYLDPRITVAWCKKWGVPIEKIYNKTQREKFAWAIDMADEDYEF

[7] = Concentration required to inhibit the growth of human Lung HOP-62 cells; type: functional; procedure, shortened: as §1
[8] = Concentration required to inhibit the growth of human Renal SN12C cells; type: functional; procedure, shortened: as §1
[9] = Concentration required to inhibit the growth of human prostate DU-145 cells; type: functional; procedure, shortened: as §1
[10] = Concentration required to inhibit the growth of human ProstateDU-145 cells; type: functional; conditions: DU-145; procedure, shortened: as §1
[11] = Concentration required to inhibit the growth of human CNSSF-539 cells; type: functional; procedure, shortened: as §1
[12] = Concentration required to inhibit the growth of human LungHOP-62 cells; type: functional
Procedure, shortened: (§2)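 Assayed in the National Cancer Institute screen, a panel of approximately 55 human cancer cell lines. Compounds were tested over a concentration range of 10⁻⁸ to 10⁻⁴ molar, and growth inhibition was expressed as GI₅₀ for each cell line.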

[13] = Concentration required to inhibit the growth of human ColonHCT-11 cells; type: functional; procedure, shortened: as §2
[14] = Concentration required to inhibit the growth of human OvarianOVCAR cells; type: functional; procedure, shortened: as §1
[15] = target: T1, DNA topoisomerase 1 (Homo sapiens); test: Topoisomerase-I mediated DNA Cleavage activity at 30 degree C for 30 min relative to NSC 314622; Range = 75-175%

SMILES | GI50 [1] | GI50 [2] | GI50 [3] | GI50 [4] | GI50 [5] | Cleavage [6] | GI50 [7] | GI50 [8] | GI50 [9] | GI50 [10] | GI50 [11] | GI50 [12] | GI50 [13] | GI50 [14] | Cleavage [15]
COc1ccc(OC)c2c3c(ncc12)-c1cc2c(cc1C3)OCO2 | 26.9 µM | 48.4 µM | > 100 µM | > 100 µM | 0.249 µM | 75% | < 0.01 µM | > 100 µM | – | – | – | – | – | – | –
COc1cc2c3c(n(C)c(=O)c2cc1OC)-c1cc2c(cc1C3=O)OCO2 | 73 µM | 37 µM | 4.2 µM | 96 µM | 35 µM | 75% | 1.3 µM | 68 µM | – | – | – | – | – | – | –
COc1cc2c(cc1OC)-c1ncc3c(OC)c(OC)c(OC)cc3c1C2 | 0.529 µM | – | 3.84 µM | – | 8.81 µM | 75% | 16 µM | – | – | – | – | – | – | – | –
COc1cc2c3c(ncc2c(OC)c1OC)-c1cc2c(cc1C3)OCO2 | – | – | – | > 100 µM | 22.1 µM | 75% | – | – | 26.9 µM | – | – | – | – | – | –
COc1cc2cnc3c(c2c(OC)c1OC)Cc1cc2c(cc1-3)OCO2 | 0.403 µM | – | 0.439 µM | 0.178 µM | 0.0694 µM | 75% | 0.234 µM | 0.602 µM | – | > 100 µM | 0.869 µM | – | – | – | –
CC[C@@]1(O)C(=O)OCc2c1cc1n(c2=O)Cc2cc3ccccc3nc2-1 [CAMPTOTHECIN] | – | – | – | – | – | – | – | – | – | – | 0.01 µM | 0.01 µM | 0.03 µM | 0.22 µM | –
COc1cc2c(cc1OC)-c1ncc3cc(OC)c(OC)cc3c1C2 | > 50 µM | > 50 µM | > 50 µM | > 50 µM | > 50 µM | 75% | – | > 50 µM | – | – | > 50 µM | – | – | – | –
COc1cc2c(c(OC)c1OC)-c1ncc3cc4c(cc3c1C2)OCO4 | 15.5 µM | 23.2 µM | 19.3 µM | 13.2 µM | 18.8 µM | – | 21.7 µM | 13.4 µM | – | – | – | – | – | – | –
c1c2c(cc3c1OCO3)-c1ncc3cc4c(cc3c1C2)OCO4 | 0.0232 µM | – | 0.19 µM | < 0.01 µM | 0.283 µM | 75% | 0.227 µM | 0.0414 µM | – | – | 0.598 µM | – | – | – | –
COc1cc2cnc3c(c2cc1OC)Cc1cc2c(cc1-3)OCO2 | – | 0.0281 µM | < 0.01 µM | < 0.01 µM | > 100 µM | – | 0.0721 µM | > 100 µM | – | – | < 0.01 µM | – | – | – | 175%
COc1cc2c(cc1OC)-c1ncc3cc(OC)c(OC)c(OC)c3c1C2 | 15.9 µM | 21.7 µM | 7.42 µM | 16.2 µM | 31.8 µM | – | 34.8 µM | 14.4 µM | – | – | 14 µM | – | – | – | –
COc1cc2c(cc1OC)-c1ncc3c(OC)ccc(OC)c3c1C2 | 15.4 µM | 28.1 µM | 18 µM | 23.4 µM | 17.8 µM | – | 21.4 µM | 14.8 µM | – | – | 14 µM | – | – | – | –
COc1cc2c(c(OC)c1OC)-c1ncc3c(OC)c(OC)c(OC)cc3c1C2 | 21.5 µM | 29.6 µM | 21.1 µM | 23 µM | 27.8 µM | 75% | 28.5 µM | 20.3 µM | – | – | – | – | – | – | –
COc1cc2c(c(OC)c1OC)-c1ncc3cc(OC)c(OC)c(OC)c3c1C2 | – | 26.6 µM | 17.4 µM | 20.8 µM | 33.5 µM | – | 35.4 µM | 17.6 µM | – | – | – | – | – | 19.1 µM | –
COc1cc2c(cc1OC)-c1ncc3cc4c(cc3c1C2)OCO4 | 61.2 µM | 25.3 µM | > 100 µM | 63.4 µM | 11.1 µM | – | – | > 100 µM | – | – | 23.4 µM | – | – | – | 175%
